The values below come from ChEMBL document CHEMBL1125557, “Dihydropyrimidine angiotensin II receptor antagonists” (J Med Chem, 1992).

In general, Ki refers to a measure of affinity in units of concentration, obtained from inhibition or displacement. High values mean a looser hold on the target, low ones a stronger hold on the target. One may read the Kb as the affinity of an antagonist, worked out from how it opposes an agonist. Higher therefore signals a less potent antagonist. Usually ED50 stands for the midpoint of the dose-response relation. Read a low ED50 as greater potency.

“And” between values parts separate entries of the source, which are not always exact repeats. Equal entries are not always repeated.

Experiment [1] addresses T1, Type-1 angiotensin II receptor B (Rattus norvegicus, UniProt P29089).
T1 sequence (P29089 whole entry): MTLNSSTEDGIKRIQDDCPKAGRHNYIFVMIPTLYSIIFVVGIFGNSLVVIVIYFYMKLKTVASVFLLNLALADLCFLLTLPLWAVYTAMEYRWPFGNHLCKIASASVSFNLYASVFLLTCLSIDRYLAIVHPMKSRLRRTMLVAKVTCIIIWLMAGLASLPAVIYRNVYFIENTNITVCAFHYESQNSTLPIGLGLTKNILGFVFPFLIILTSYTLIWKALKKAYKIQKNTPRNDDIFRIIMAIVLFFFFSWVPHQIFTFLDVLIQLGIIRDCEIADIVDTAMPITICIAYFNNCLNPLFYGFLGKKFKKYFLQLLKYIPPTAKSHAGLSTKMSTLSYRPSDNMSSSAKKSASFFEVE
The experiment is described as follows: Inhibition of [125I]- Sar,Ile8-angiotensin II binding to rat adrenal cortical membrane angiotensin II receptor.

For the next experiment, the species on record is Oryctolagus cuniculus. The experiment is described as follows: In vitro functional potency by antagonism of angiotensin II induced contraction of isolated rabbit aorta. An outline of the steps: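 Isolated rabbit aorta contracted by angiotensin II; antagonism expressed as KB (nM, ±SEM).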
Experiment [2] has as its system Rattus norvegicus. Briefly: In vivo antihypertensive activity against spontaneously hypertensive rats after oral administration of 30 uM/Kg dose between 18-24 hours. The class given is functional. An outline of the steps: (§1)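 Male SHR, surgically prepared, recovered 2 weeks on regular food and water. Low-NaCl diet from 5 days before testing; furosemide 2.5 mg/kg on 3 consecutive days before testing. Compounds given orally as agar suspension. Mean arterial pressure monitored for 24 h; maximum % fall in pressure per 6-h interval, n = 8-10.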

Experiment [3] relates to Rattus norvegicus. The experiment is described as follows: In vivo antihypertensive activity against spontaneously hypertensive rats after oral administration of 30 uM/Kg dose between 6-12 hours. The class given is functional. An outline of the steps:
as §1

The subject of experiment [4] is Rattus norvegicus. The experiment is described as follows: In vivo antihypertensive activity against spontaneously hypertensive rats after oral administration of 30 uM/Kg dose between 0-6 hours. The class given is functional. A digest of the protocol:
as §1

Experiment [5] deals with Rattus norvegicus. The experiment is described as follows: In vivo antihypertensive activity against spontaneously hypertensive rats after oral administration of 30 uM/Kg dose between 12-18 hours. The class given is functional. An outline of the steps:
as §1

For experiment [6], the system named is Rattus norvegicus. The experiment is described as follows: Compound was tested in vivo for antagonistic activity for the 50% inhibition of AII pressor response in male rats after intravenous administration. The class given is functional. A digest of the protocol: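 Normotensive male rats received three doses of test agent iv, then AII challenge (100 ng/kg iv) 2 min later. ED50 (dose halving the AII pressor response) from simplex curve fit of log dose versus maximum percent inhibition; n = 4.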

Experiment [7] relates to Rattus norvegicus. Briefly: In vivo antihypertensive activity against spontaneously hypertensive rats after oral administration of 30 umol/kg dose between 0-6 hours. The class given is functional. A digest of the protocol:
as §1

Experiment [8] concerns Rattus norvegicus. Briefly: In vivo antihypertensive activity against spontaneously hypertensive rats after oral administration of 10 umol/kg dose between 6-12 hours. The class given is functional. A digest of the protocol:
as §1

Experiment [9] concerns Rattus norvegicus. Briefly: In vivo antihypertensive activity against spontaneously hypertensive rats after oral administration of 30 umol/kg dose between 12-18 hours. The class given is functional. A digest of the protocol: as §1
Experiment [10] deals with Rattus norvegicus. The experiment is described as follows: In vivo antihypertensive activity against spontaneously hypertensive rats after oral administration of 10 umol/kg dose between 0-6 hours. The class given is functional. An outline of the steps: as §1
The test system of experiment [11] is Rattus norvegicus. The experiment is described as follows: In vivo antihypertensive activity against spontaneously hypertensive rats after oral administration of 30 umol/kg dose between 6-12 hours. The class given is functional. A digest of the protocol:
as §1

In experiment [12] the test system is Rattus norvegicus. Briefly: In vivo antihypertensive activity against spontaneously hypertensive rats after oral administration of 30 umol/kg dose between 18-24 hours. The class given is functional. An outline of the steps:
as §1

In experiment [13] the test system is Rattus norvegicus. Briefly: In vivo antihypertensive activity against spontaneously hypertensive rats after oral administration of 10 uM/Kg dose between 18-24 hours. The class given is functional. A digest of the protocol:
as §1

For experiment [14], the system named is Rattus norvegicus. Briefly: In vivo antihypertensive activity against spontaneously hypertensive rats after oral administration of 10 uM/Kg dose between 6-12 hours. The class given is functional. A digest of the protocol:
as §1

The test system of experiment [15] is Rattus norvegicus. The experiment is described as follows: In vivo antihypertensive activity against spontaneously hypertensive rats after oral administration of 10 uM/Kg dose between 12-18 hours. The class given is functional. A digest of the protocol:
as §1

The subject of experiment [16] is Rattus norvegicus. The experiment is described as follows: In vivo antihypertensive activity against spontaneously hypertensive rats after oral administration of 10 uM/Kg dose between 0-6 hours. The class given is functional. A digest of the protocol: as §1

As to `CCCCC1=NC(C)=C(C(=O)OCC)C(C)N1Cc1ccc(-c2ccccc2C(=O)O)cc1` (stereo unspecified), the Ki in experiment [1] came out at 990 nM. Further, in the experiment filed under Oryctolagus cuniculus (Oryctolagus cuniculus, Aorta), the Kb is 660 nM.
The like results for `CCCCc1nc(-c2ccccc2)c(C(=O)OCC)c(=O)n1Cc1ccc(-c2ccccc2C(=O)O)cc1` were, in that order, 1600 nM and 140 nM.
Consider `CCCCc1nc(Cl)c(CO)n1Cc1ccc(-c2ccccc2-c2nnn[nH]2)cc1` [LOSARTAN], for which the Kb in the experiment listed under Oryctolagus cuniculus came out at 86 nM.
As to `CCCCC1=NC(Cl)=C(C(=O)O)C(C)N1Cc1ccc(-c2ccccc2-c2nn[nH]n2)cc1` (stereo unspecified), the affinity in experiment [1] corresponds to a Ki of 1 nM. Also, the Kb in the experiment listed under Oryctolagus cuniculus (Oryctolagus cuniculus, Aorta) came out at 0.45 nM. Further, the “Decrease in blood pressure” value in the experiment with Rattus norvegicus [2] amounted to 1%; in the experiment on Rattus norvegicus [3], 0%; in the experiment with Rattus norvegicus [4], 8%; in the experiment on Rattus norvegicus [5] it was 2%. Also, the ED50 with Rattus norvegicus [6] stood at 0.076 µmol/kg.
`CCCCC1=NC(c2ccc(Cl)cc2)=C(C(=O)OCC)C(C)N1Cc1ccc(-c2ccccc2C(=O)O)cc1` (stereo unspecified) displayed a Ki in experiment [1] of 190 nM. Moreover, the Kb in the experiment listed under Oryctolagus cuniculus (Oryctolagus cuniculus, Aorta) is 520 nM.
In turn, `CCCCC1=NC(Cl)=C(C(=O)OCC)C(c2ccccc2)N1Cc1ccc(-c2ccccc2C(=O)O)cc1` (stereo unspecified) registered a Kb in the experiment listed under Oryctolagus cuniculus (Oryctolagus cuniculus, Aorta) of 1000 nM.
Take `CCCCC1=NC(C)(C)C(C(=O)OCC)=C(Cl)N1Cc1ccc(-c2ccccc2-c2nn[nH]n2)cc1`: the affinity in experiment [1] corresponds to a Ki of 1.1 nM. This compound displayed an antagonist equilibrium constant (Kb) in the experiment filed under Oryctolagus cuniculus (Oryctolagus cuniculus, Aorta) of 24 nM. Further, the “Decrease in blood pressure” value with Rattus norvegicus [2] is listed as 2%; in the experiment with Rattus norvegicus [3] it was 3%; in the experiment with Rattus norvegicus [4], 5%; in the experiment with Rattus norvegicus [5], 4%. In addition, the 50% effect level in the experiment on Rattus norvegicus [6] (ED50) was put at a dose of 2.4 µmol/kg.
As to `CCCCc1nc(Cl)c(CO)n1Cc1ccc(-c2ccccc2-c2nnn[n-]2)cc1.[K+]` [LOSARTAN POTASSIUM], the “Decrease in blood pressure” value was 31% with Rattus norvegicus [7]; 20% with Rattus norvegicus [8]; 37% and 22% with Rattus norvegicus [9]; 13% in the experiment with Rattus norvegicus [10]; 35% in the experiment with Rattus norvegicus [11]; 38% and 24% in the experiment with Rattus norvegicus [12]. This compound gave a Kb in the experiment listed under Oryctolagus cuniculus of 2.6 nM. The compound further came in with an ED50 in the experiment with Rattus norvegicus [6] of 1.8 µmol/kg.
Take `CCCCC1=NC(Cl)=C(C(=O)OCC)C(C)N1Cc1ccc(-c2ccccc2-c2nnn[n-]2)cc1.[K+]` (stereo unspecified): the “Decrease in blood pressure” value in the experiment on Rattus norvegicus [7] stood at 23%; in the experiment with Rattus norvegicus [13], 17%; in the experiment with Rattus norvegicus [14], 14%; in the experiment on Rattus norvegicus [2], 20%; with Rattus norvegicus [3] it was 20%; in the experiment with Rattus norvegicus [5], 19%. Besides, the “Decrease in blood pressure” value with Rattus norvegicus [15] is recorded as 15%; in the experiment on Rattus norvegicus [16], 14%. Moreover, the Ki in experiment [1] came out at 8.3 nM. The same compound showed a Kb in the experiment filed under Oryctolagus cuniculus (Oryctolagus cuniculus, Aorta) of 5.3 nM. Moreover, the 50% effect level in the experiment with Rattus norvegicus [6] (ED50) was put at a dose of 1.65 µmol/kg.
Consider `CCCCC1=NC(Cl)=C(C(=O)OCC)C(C)N1Cc1ccc(-c2ccccc2C(=O)O)cc1` (stereo unspecified), for which the inhibition constant (Ki) in [1] was 41 nM. The same compound gave a Kb in the experiment listed under Oryctolagus cuniculus (Oryctolagus cuniculus, Aorta) of 70 nM.
Regarding `CCCCc1ncc(C(=O)OCC)c(=O)n1Cc1ccc(-c2ccccc2C(=O)O)cc1`, the Ki in experiment [1] came out at 82 nM. The compound also had a Kb in the experiment filed under Oryctolagus cuniculus (Oryctolagus cuniculus, Aorta) of 610 nM.
`CCCCC1=NC(C)(C)C(C(=O)OCC)=C(Cl)N1Cc1ccc(-c2ccccc2C(=O)O)cc1` registered a Ki in experiment [1] of 58 nM. The Kb in the experiment listed under Oryctolagus cuniculus (Oryctolagus cuniculus, Aorta) worked out at 23 nM.
For the compound `CCCCc1nc(C)c(C(=O)OCC)c(=O)n1Cc1ccc(-c2ccccc2C(=O)O)cc1`, affinity in experiment [1] was put at a Ki of 150 nM. For the same compound, the Kb in the experiment listed under Oryctolagus cuniculus (Oryctolagus cuniculus, Aorta) is 95 nM.
With `CCCCC1=NC(c2ccccc2)=C(C(=O)OCC)C(C)N1Cc1ccc(-c2ccccc2C(=O)O)cc1` (stereo unspecified), affinity in experiment [1] was put at a Ki of 850 nM. This compound also yielded a Kb in the experiment filed under Oryctolagus cuniculus (Oryctolagus cuniculus, Aorta) of 630 nM.
